This is a sample that favours compounds with a hit; in the whole collection about 1.2% have one here.
proCasp7 act = procaspase-7 activators, primary screen, counter-screen for procaspase-3 activator project, biochemical, absorbance, HTS, human | 330,000 tested, 0.093% active | recombinant procaspase-7, Ac-DEVD-pNA absorbance 405 nm; D23A/D198A/D206A triple mutant, cannot self-cleave; scale: DMSO 0, 5 µM enzyme 100 | activation, % at 8.5 µM | Caspase-7 (Homo sapiens), P55210;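 active means percent activation above the screen-wide mean plus 3 SD, cut at about 25% in these data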
Target sequence (P55210 whole entry D23A/D198A/D206A): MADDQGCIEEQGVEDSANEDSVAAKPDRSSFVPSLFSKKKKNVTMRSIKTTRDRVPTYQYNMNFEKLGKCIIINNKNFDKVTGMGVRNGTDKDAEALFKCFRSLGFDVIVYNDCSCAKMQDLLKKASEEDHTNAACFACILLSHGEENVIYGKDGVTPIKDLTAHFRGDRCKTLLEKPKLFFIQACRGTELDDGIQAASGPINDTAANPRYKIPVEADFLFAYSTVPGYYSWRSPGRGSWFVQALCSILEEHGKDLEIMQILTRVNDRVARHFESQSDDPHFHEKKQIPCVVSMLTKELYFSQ
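Test system: Procaspase-7 triple mutant (PC-7 D3A). Also added: Ac-DEVD-pNA substrate, 400 µM as added. Schedule: 1 h enzyme–compound preincubation and 2 h substrate reaction, both 25 °C. Signal: p-Nitroaniline absorbance at 405 nm, read at 0 and 120 min. Control set: low DMSO alone, high DMSO plus 5 µM PC-7.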
bovine MsrA act = bovine MsrA enzyme activators, primary screen, biochemical, absorbance, HTS; activation, % at 10.6 µM; purified bovine MsrA, absorbance read-out; 360,000 tested, 0.3% active; in the data active means activation above about 7.5%;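 further: 0% = vehicle and 100% = reference activator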
MsrA inhibitor = bovine MsrA enzyme inhibitors, primary screen, biochemical, absorbance, HTS | Methionine sulfoxide reductase A (Bos taurus) | purified bovine MsrA, absorbance read-out | inhibition, % at 15.5 µM | 360,000 tested, 0.75% active | AID 651718, 2012; in the data active means inhibition above about 4.5%;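 further: 0% = vehicle wells with enzyme and 100% = reference inhibitor wells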
proCasp3 act = activators of human procaspase-3 D3A mutant, primary screen, biochemical, absorbance, PC-3 D3A mutant, single concentration; 330,000 tested, 0.11% active; activation, % at 8.5 µM; recombinant procaspase-3 D3A, Ac-DEVD-pNA absorbance 405 nm; Caspase-3 (Homo sapiens), P42574;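 active means activation above the mean of all tested compounds plus 3 SD, cut at about 21% in these data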;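 further: 0% = DMSO alone and 100% = DMSO wells spiked with extra 5 µM PC-3 D3A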
Target sequence (P42574 whole entry D9A/D28A/D175A): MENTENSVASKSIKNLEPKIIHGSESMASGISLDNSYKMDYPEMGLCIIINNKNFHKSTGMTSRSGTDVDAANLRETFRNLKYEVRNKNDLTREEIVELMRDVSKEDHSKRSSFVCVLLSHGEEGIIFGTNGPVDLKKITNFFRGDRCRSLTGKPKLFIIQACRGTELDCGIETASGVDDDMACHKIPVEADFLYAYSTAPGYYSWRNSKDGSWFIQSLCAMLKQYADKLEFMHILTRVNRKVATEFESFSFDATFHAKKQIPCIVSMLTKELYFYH
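Technique: 405 nm absorbance of p-nitroaniline, reads at 0 and 120 min; Test system: Procaspase-3 D3A mutant; Incubation: 1 h enzyme-compound preincubation, then 2 h substrate reaction, 25 °C; Repeats: singlicate, each compound tested once; Benchmarks: low control DMSO wells, high control DMSO plus 5 µM PC-3 D3A.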
Bfl-1 A1 inh = caspase 3/7 activation in MEF A1-2A-BIM cells, primary screen, A1 inhibitor project, cell-based, luminescence, HTS. Caspase-Glo 3/7 luminescence, 3 h; percent of clofoctol response, vehicle zero. caspase activation, % (no concentration beside the values). 330,000 tested, 0.066% active;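 active means over half of replicate activation scores above 10%, or exactly half above 10 with the replicate mean above 10; inconclusive means replicate mean below 10 yet half the replicates above 10; inactive means over half of replicates below 10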
MsrA act confirm = bovine MsrA activators, retest, confirmation, biochemical, absorbance, HTS; shares compounds with bovine MsrA act; purified bovine MsrA, absorbance read-out; 1,000 tested, 12% active; activation, % at 10.6 µM; in the data active means activation above about 4%;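 further: enzyme coupled to thioredoxin and thioredoxin reductase with NADPH; 0% = vehicle wells and 100% = reference activator wells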
* = called active by the depositor; ? = inconclusive; . = no result given.

SMILES	proCasp7 act	bovine MsrA act	MsrA inhibitor	proCasp3 act	Bfl-1 A1 inh	MsrA act confirm
COc1ccc(CC(=O)N2CCCc3ccccc32)cc1OC	2	9.6*	-1	-10	0	-3
COC(=O)[C@]12C[C@H](CC(=O)N3CCCC3)C(=O)N(CCC3=CCCCC3)C1=C[C@H](COCc1ccccc1)O[C@@H]2C	.	.	1	.	.	.
Oc1ccc(/C=N/Nc2cc(N3CCCC3)nc(N3CCCC3)n2)cc1	4	-6	1	-8	0	.
Oc1c(Br)cc(Br)cc1CNc1ccc(F)cc1	8	8.9*	0	1	0	-1
COc1ccc(-n2cc(CN3CCC(OC)CC3)c(-c3cccc(F)c3)n2)cc1	8	8.2*	0	0	1	-4
Cc1cc(NC(=O)c2ccc(Cl)cc2)n(CCOC(=O)c2ccc(Cl)cc2)n1	1	9.1*	0	3	0	1
O=C1c2ccccc2C(=O)c2[nH]c(=O)[nH]c21	-12	15*	1	4	-2	4
CC(C)C1CC(N(C)C)=CC(=S)N1 (configuration not stated)	.	.	2	.	.	.
O=C(Nc1cccc(C(=O)O)c1)Nc1cccc2ccccc12	2	8.3*	0	2	-6	-1
CC(C)(C)C(=O)Nc1nnc(-c2ccncc2)o1	2	-4	3	2	0	.
COc1ccc(-c2cn3cc([N+](=O)[O-])ccc3n2)cc1OC	-1	10*	3	-9	-1	-2
CC(C)C[C@@H]1O[C@H](CCc2ccccc2)Cc2[nH]c(=S)[nH]c(=O)c21	.	10*	-1	.	.	-1
Cc1cc(C)nc(N/N=C/c2cccc([N+](=O)[O-])c2)n1	6	10*	1	1	-1	-2
CCCC(=O)OC[C@H]1CN(C2CCCC2)S(=O)(=O)c2c(Oc3ccccc3)cccc2O1	.	.	0	.	.	.
COc1cccc(C(=O)Nc2cccc3ccccc23)c1	.	20*	1	.	-1	-1
NC(=O)c1ncn([C@@H]2O[C@H](C(=O)N[C@H](Cc3ccccc3)C(=O)N3CCN(c4ccc(Cl)cn4)CC3)[C@@H](O)[C@H]2O)n1	.	.	1	.	.	.
COC(=O)[C@]12C[C@H](CC(=O)N3CCN(C(=O)C4CC4)CC3)C(=O)N(Cc3ccccc3)C1=C[C@H](C(C)C)O[C@@H]2C1CC1	.	.	0	.	.	.
COC(=O)N/N=C/c1cn(Cc2ccc(F)cc2)c2ccccc12	3	-3	0	0	1	.
CCCCc1n[nH]c2c1/C(=N/O)CC(C)(C)C2	-1	-2	0	8	0	.
COC(=O)[C@]12C[C@H](CC(=O)NCC3CCCCC3)C(=O)N(CCC3=CCCCC3)C1=C[C@H](C(C)(C)C)O[C@@H]2C	.	.	0	.	.	.
C=C(C(=O)c1ccccc1)C(C)CC(=O)c1ccccc1 (configuration not stated)	-3	8.5*	-1	-5	-1	-1
O=C(NCCN1CCOCC1)c1ccccc1OCc1ccccc1	8	-3	0	7	0	.
O=C1C=C(c2c(O)ccc3ccccc23)c2ccccc2C1=O	.	21*	-1	.	.	12*
CN(C(=O)COC(=O)/C=C/c1cccs1)C1CCCCC1	9	-2	3	3	2	.
N#CC1=C(N)Oc2cc(O)ccc2C1c1cccnc1 (configuration not stated)	-16	-3	0	-19	1	.
SMILES	proCasp7 act	bovine MsrA act	MsrA inhibitor	proCasp3 act	Bfl-1 A1 inh	MsrA act confirm
CC(C)[C@H](NC(=O)c1ccccc1)C(=O)OCc1nc2scc(-c3ccccc3)c2c(=O)[nH]1	1	13*	0	3	0	6.3*
C=CCOc1ccc(Oc2cc(C)nc(SC)n2)nn1	3	13*	0	-6	0	-3
C[C@H](CO)N1C[C@H](C)[C@@H](CN(C)Cc2ccccc2)OCCCC[C@H](C)Oc2ccc(N(C)C)cc2C1=O	.	8.7*	0	.	.	-3
CC(=O)Nc1ccc(NC(=O)C(C)OC(=O)c2ccc(OCc3c(C)noc3C)cc2)cc1 (configuration not stated)	-2	8	-1	7	0	.
COc1cc(N2C[C@@]3(O)CC[C@@H](O)[C@@H](OC)[C@@H]3[C@@](C)(O)[C@@H]2CC=C(C)C)cc(OC)c1OC	.	.	1	.	.	.
CCOc1cc(/C=N/n2c(C)nnc2C)ccc1O	3	-6	2	7	0	.
O=C(N/C(=C/c1ccc(Br)cc1)C(=O)N1CCOCC1)c1ccco1	4	-3	1	0	1	.
COc1ccc(Cc2c(-c3ccc(OC)c(OC)c3)nc3ccc(C)cn23)c(C)c1	.	13*	1	.	.	-1
COc1ccc(C)cc1N(C(=O)c1ccccc1F)c1nc2ccccc2s1	4	13*	0	1	-1	-1
COC(=O)N[C@H]1CC=C[C@@H]1Cc1cccc(Oc2ccccc2)c1	.	.	0	.	.	.
c1ccc(SSc2ccccn2)nc1	-32	11*	.	-24	0	7.5*
Cc1ccccc1-c1noc(CCC(=O)NCc2ccco2)n1	0	12*	-1	-1	-1	-2
COc1ccccc1Cc1c(-c2cccc(Br)c2)nc2ccc(C)cn12	.	.	1	.	.	.
COc1cc(NC(=O)Cc2ccccc2)c(C(=O)O)cc1OC	-5	-1	1	6	1	.
COc1ccc(C(C)=O)cc1CSC(=S)N1CCSCC1	.	.	-1	.	.	.
CC(=O)c1ccc(NC(=O)C2CC2c2ccccc2)cc1 (configuration not stated)	0	10*	0	-2	0	-4
COc1ccc(OC)c2c1sc(=NC(=O)c1ccco1)n2C	-15	-2	3	0	0	.
Cc1ccc(NC(=O)C2(C)CCN2C(=O)Cc2ccc(C(C)(C)C)cc2)cc1C (configuration not stated)	.	4	0	.	.	.
CC(=O)Nc1ccc(NC(=O)CC(C)n2ccnc2)cc1 (configuration not stated)	0	8.5*	0	2	2	0
CC(=O)OCC(=O)NCC1CCN(C(=O)C(=O)c2cc3ccccc3o2)CC1	.	.	2	.	.	.
